Measured values reported in ChEMBL document CHEMBL1145628, “New tetrazole-based selective anandamide uptake inhibitors” (Bioorg Med Chem Lett, 2008).

Columns and labels:
Cannabinoid receptor 2 = Cannabinoid receptor 2 (Homo sapiens, UniProt P34972); assay: Binding affinity to human CB2 receptor expressed in COS cells; format: cell-based
How it was run: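 Human CB2 receptor expressed by transfection in COS cells. Each value is the mean of 4 separate determinations.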

[1] = target: Transient receptor potential cation channel subfamily A member 1 (Rattus norvegicus, UniProt Q6RI86); assay: Agonist activity at rat TRPA1 channel expressed in human HEK293 cells assessed as elevation in intracellular calcium flux; format: functional, cell-based
Transient receptor potential cation channel subfamily A member 1, sequence (Q6RI86 whole entry): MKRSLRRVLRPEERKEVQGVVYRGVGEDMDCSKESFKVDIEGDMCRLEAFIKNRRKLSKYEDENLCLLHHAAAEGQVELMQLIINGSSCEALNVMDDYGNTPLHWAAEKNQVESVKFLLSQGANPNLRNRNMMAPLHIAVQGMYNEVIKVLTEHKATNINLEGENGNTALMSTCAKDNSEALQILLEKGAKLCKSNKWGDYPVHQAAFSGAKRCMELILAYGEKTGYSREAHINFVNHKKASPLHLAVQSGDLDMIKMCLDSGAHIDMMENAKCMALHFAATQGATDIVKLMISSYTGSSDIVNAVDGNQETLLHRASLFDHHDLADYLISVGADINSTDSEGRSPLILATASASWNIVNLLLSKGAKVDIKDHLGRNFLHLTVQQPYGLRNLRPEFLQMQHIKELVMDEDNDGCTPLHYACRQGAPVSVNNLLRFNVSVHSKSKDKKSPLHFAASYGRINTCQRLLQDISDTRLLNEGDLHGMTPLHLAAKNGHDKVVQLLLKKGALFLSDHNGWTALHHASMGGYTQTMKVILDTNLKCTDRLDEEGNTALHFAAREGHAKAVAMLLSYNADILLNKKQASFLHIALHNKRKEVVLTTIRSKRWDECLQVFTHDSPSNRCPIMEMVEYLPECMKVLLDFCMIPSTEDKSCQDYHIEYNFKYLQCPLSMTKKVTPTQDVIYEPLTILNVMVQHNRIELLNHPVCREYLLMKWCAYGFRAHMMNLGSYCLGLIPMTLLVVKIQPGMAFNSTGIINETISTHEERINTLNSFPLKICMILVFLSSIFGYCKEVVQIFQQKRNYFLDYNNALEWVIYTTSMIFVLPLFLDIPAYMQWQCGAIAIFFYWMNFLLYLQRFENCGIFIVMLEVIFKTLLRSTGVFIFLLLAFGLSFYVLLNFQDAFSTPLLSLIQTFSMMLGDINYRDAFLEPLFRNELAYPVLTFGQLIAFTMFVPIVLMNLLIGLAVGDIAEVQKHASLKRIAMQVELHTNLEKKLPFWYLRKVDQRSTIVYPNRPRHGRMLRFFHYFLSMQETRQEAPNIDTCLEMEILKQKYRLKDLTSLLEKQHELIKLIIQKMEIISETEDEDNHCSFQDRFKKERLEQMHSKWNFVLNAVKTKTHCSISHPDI
How it was run: (§1)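 Stably rat TRPA1-transfected HEK-293 cells, grown 3 days, were loaded with 4 µM Fluo4-AM plus 0.02% Pluronic for 1 h at room temperature. They were washed and resuspended in Tyrode's buffer pH 7.4, and [Ca2+]i was read under stirring (ex 488/em 516 nm) before and after compound addition. EC50 is the half-maximal [Ca2+]i rise. Efficacy (100 µM compound) is expressed relative to 100 µM mustard oil; n = 4 means.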

[2] = target: T1, Diacylglycerol lipase-alpha (Homo sapiens, UniProt Q9Y4D2); assay: Inhibition of human DAGLalpha mediated sn-1-[14C]oleoyl-2-arachidonoyl-glycerol hydrolysis to 2-AG in COS cell
T1 sequence (Q9Y4D2 whole entry): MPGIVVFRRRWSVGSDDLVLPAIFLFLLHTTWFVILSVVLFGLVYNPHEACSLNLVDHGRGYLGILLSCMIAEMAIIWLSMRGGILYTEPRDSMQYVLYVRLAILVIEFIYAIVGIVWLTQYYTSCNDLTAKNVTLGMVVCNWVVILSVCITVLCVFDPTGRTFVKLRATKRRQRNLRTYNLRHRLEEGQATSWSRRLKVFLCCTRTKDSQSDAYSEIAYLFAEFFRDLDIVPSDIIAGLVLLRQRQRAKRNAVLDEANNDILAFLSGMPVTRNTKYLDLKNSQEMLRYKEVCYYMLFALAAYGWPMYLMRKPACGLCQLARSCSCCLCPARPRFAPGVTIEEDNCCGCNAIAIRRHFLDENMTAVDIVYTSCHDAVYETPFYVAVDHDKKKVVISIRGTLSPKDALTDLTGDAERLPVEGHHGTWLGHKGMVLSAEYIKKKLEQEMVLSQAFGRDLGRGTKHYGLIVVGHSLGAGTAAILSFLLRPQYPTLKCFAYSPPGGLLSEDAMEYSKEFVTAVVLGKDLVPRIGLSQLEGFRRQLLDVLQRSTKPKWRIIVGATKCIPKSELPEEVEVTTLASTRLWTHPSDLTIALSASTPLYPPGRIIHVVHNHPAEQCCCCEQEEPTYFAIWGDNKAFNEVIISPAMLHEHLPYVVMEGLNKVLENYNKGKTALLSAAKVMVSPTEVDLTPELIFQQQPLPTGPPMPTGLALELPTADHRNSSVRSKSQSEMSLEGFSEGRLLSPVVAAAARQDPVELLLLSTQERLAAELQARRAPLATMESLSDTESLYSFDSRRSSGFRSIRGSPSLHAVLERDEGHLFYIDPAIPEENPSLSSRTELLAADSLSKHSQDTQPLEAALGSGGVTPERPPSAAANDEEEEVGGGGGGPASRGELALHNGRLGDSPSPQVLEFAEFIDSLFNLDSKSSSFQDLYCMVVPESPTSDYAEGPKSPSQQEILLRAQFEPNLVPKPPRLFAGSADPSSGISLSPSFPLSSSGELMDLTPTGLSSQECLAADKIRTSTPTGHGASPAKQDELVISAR
How it was run: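 Substrate: sn-1-[14C]oleoyl-2-arachidonoyl-glycerol. Conversion into 2-AG and [14C]oleic acid was followed using membranes of COS cells overexpressing human recombinant DAGLα; n = 4 means.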

[3] = target: T2, Transient receptor potential cation channel subfamily V member 1 (Homo sapiens, UniProt Q8NER1); assay: Agonist activity at human TRPV1 channel expressed in human HEK293 cells assessed as elevation in intracellular calcium flux; format: functional, cell-based
T2 sequence (Q8NER1 whole entry): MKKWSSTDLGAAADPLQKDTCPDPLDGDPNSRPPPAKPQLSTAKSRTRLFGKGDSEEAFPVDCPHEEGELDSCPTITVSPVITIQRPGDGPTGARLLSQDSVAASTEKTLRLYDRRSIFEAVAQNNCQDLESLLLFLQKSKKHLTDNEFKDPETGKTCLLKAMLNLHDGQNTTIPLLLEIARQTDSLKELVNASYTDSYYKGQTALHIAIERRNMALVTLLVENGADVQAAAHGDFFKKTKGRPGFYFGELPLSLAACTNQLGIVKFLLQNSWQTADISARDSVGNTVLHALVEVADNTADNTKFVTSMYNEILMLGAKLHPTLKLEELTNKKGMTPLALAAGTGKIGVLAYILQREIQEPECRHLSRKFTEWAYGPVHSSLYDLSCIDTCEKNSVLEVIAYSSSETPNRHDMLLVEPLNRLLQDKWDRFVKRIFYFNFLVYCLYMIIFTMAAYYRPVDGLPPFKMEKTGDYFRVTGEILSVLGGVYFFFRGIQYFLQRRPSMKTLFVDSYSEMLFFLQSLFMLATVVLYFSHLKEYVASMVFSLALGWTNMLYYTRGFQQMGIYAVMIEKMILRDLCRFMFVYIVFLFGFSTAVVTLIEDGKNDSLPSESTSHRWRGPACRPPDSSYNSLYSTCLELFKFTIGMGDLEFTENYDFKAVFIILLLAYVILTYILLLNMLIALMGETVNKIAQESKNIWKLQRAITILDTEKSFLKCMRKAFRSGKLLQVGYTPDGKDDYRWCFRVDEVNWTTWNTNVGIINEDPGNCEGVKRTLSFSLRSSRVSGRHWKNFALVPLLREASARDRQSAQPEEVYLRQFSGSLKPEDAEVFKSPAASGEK
How it was run: (§2)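 HEK-293 cells overexpressing TRPV1 were used, with intracellular Ca2+ elevation as the read-out. The single-point value is the effect of 10 µM compound as percent of the Ca2+ response to 4 µM ionomycin. Data are means of 4 separate determinations.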

[4] = target: T2, Transient receptor potential cation channel subfamily V member 1; assay: Agonist activity at human TRPV1 channel expressed in human HEK293 cells assessed as elevation in intracellular calcium flux at 10 uM relative to ionomycin; format: functional, cell-based; how it was run: as §2
Cannabinoid receptor 1 = Cannabinoid receptor 1 (Homo sapiens, UniProt P21554); assay: Binding affinity to human CB1 receptor expressed in COS cells; format: cell-based
Cannabinoid receptor 1, sequence (P21554 whole entry): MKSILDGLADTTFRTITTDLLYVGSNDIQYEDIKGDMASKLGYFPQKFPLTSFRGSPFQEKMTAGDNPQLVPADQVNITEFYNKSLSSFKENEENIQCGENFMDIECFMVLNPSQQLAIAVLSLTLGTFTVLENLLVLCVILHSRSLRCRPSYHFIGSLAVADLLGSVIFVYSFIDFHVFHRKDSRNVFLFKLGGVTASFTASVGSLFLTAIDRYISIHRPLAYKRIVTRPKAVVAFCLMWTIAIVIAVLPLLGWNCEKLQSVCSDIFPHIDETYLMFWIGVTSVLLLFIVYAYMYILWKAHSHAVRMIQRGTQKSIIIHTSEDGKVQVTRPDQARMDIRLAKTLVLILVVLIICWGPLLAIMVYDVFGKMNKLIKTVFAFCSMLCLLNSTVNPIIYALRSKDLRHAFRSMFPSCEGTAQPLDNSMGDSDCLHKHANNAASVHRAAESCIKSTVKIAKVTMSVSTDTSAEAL
How it was run: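 Tested at CB1 receptors in transfected COS cells; means of 4 separate determinations.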

[5] = target: T3, Fatty-acid amide hydrolase 1 (Rattus norvegicus, UniProt P97612); assay: Inhibition of rat brain FAAH mediated [14C]anandamide hydrolysis
T3 sequence (P97612 whole entry): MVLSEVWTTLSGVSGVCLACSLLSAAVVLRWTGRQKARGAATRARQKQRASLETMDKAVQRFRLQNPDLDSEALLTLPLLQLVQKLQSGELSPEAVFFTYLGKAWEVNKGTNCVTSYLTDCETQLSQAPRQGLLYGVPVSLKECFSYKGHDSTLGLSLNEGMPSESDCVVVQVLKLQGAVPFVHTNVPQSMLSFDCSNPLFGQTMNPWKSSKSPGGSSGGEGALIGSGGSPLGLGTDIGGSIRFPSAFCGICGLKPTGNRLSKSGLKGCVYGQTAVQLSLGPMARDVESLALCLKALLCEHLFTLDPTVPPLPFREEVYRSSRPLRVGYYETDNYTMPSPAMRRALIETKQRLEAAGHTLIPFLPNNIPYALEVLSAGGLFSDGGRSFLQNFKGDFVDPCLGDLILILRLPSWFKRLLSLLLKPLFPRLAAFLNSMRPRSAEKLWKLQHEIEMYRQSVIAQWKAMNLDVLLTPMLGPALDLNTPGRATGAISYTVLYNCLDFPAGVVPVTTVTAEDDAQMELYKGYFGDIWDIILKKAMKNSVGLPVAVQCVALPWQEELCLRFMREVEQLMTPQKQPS
How it was run: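 Hydrolysis of [14C]anandamide was measured with rat brain membranes as the enzyme source; means of n = 4.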

[6] = target: Transient receptor potential cation channel subfamily A member 1 (Rattus norvegicus) (UniProt Q6RI86); assay: Agonist activity at rat TRPA1 channel expressed in human HEK293 cells assessed as elevation in intracellular calcium flux at 100 uM relative to mustard oil; format: functional, cell-based; how it was run: as §1
Transient receptor potential cation channel subfamily A member 1 (Rattus norvegicus), sequence (Q6RI86 whole entry): as the sequence (Q6RI86 whole entry) above

RBL-2H3 = assay: Inhibition of [14C]anandamide uptake in rat RBL-2H3; format: functional, cell-based
How it was run: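 Uptake of [14C]anandamide was measured in intact RBL-2H3 cells; means of n = 4.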

[7] = Inhibition of human MAGL mediated [14C]2-AG hydrolysis in COS cell; format: cell-based
How it was run: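 Enzyme source was cytosolic fractions of COS cells (MAGL-expressing), with hydrolysis of [14C]2-AG as the read-out; means of 4 determinations.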

Cannabinoid receptor 2, sequence (P34972 whole entry): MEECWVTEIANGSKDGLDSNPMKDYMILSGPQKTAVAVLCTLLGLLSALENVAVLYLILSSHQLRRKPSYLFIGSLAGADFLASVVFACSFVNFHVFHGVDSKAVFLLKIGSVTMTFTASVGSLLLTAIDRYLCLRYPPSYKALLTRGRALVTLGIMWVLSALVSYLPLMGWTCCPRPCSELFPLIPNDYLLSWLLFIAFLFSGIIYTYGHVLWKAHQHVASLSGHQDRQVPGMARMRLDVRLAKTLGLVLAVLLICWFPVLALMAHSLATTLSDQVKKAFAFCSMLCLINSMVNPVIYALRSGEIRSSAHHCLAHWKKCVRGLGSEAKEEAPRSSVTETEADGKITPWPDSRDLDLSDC

| Structure (SMILES) | Ki (Cannabinoid receptor 2) [µM] | EC50 [1] [µM] | IC50 [2] [µM] | EC50 [3] [µM] | Efficacy [4] [%] | Ki (Cannabinoid receptor 1) [µM] | IC50 [5] [µM] | Efficacy [6] [%] | IC50 (RBL-2H3) [µM] | IC50 [7] [µM] |
| --- | --- | --- | --- | --- | --- | --- | --- | --- | --- | --- |
| COC(=O)Cn1nnnc1Cc1ccc(-c2ccccc2)cc1 | > 10 | > 100 | > 10 | > 100 | 0 | > 10 | > 50 | 0 | 4.9 | > 10 |
| N#CCn1nnnc1Cc1ccc(-c2ccccc2)cc1 | > 10 | 26.3 | > 10 | > 100 | 5.4 | > 10 | > 50 | 83.2 | 24.8 | > 10 |
| CN(C)C(=O)Cn1nnc(Cc2ccc(-c3ccccc3)cc2)n1 | > 10 | > 100 | > 10 | > 100 | 5.3 | > 10 | > 50 | 0 | > 25 | > 10 |
| COC(=O)Cn1nnc(CNC(=O)c2ccc(-c3ccccc3)cc2)n1 | > 10 | > 100 | > 10 | > 100 | 2.2 | > 10 | > 50 | 0 | > 25 | > 10 |
| COC(=O)Cn1nnc(Cc2ccc(-c3ccccc3)cc2)n1 | 8.1 | > 100 | > 10 | > 100 | 0 | > 10 | > 50 | 36 | > 25 | > 10 |
| N#CCn1nnc(Cc2ccc(-c3ccccc3)cc2)n1 | 6.2 | 16.2 | > 10 | > 100 | 0 | > 10 | > 50 | 102 | 5.1 | > 10 |
| CC(C)Cn1nnnc1Cc1ccc(-c2ccccc2)cc1 | 7.7 | > 100 | > 10 | > 100 | 4.7 | > 10 | > 50 | 50.8 | > 25 | > 10 |
| CC(=O)Cn1nnc(Cc2ccc(-c3ccccc3)cc2)n1 | 5.2 | > 100 | > 10 | > 100 | 0 | > 10 | > 50 | 61.4 | > 25 | > 10 |
| CN(C)C(=O)Cn1nnnc1Cc1ccc(-c2ccccc2)cc1 | > 10 | > 100 | > 10 | > 100 | 4 | > 10 | > 50 | 0 | 5.1 | > 10 |
| CC(C)Cn1nnc(Cc2ccc(-c3ccccc3)cc2)n1 | 4.7 | 26.3 | > 10 | 10 | 20.7 | 1.6 | > 50 | 136 | > 25 | > 10 |
| CC(=O)Cn1nnnc1Cc1ccc(-c2ccccc2)cc1 | > 10 | > 100 | > 10 | > 100 | 0 | > 10 | > 50 | 11.4 | 5 | > 10 |
| CC(C)Cn1nnc(CNC(=O)c2ccc(-c3ccccc3)cc2)n1 | > 10 | > 100 | > 10 | 53.5 | 10.2 | > 10 | > 50 | 0 | > 25 | > 10 |
| CC(=O)Cn1nnnc1CNC(=O)c1ccc(-c2ccccc2)cc1 | > 10 | > 100 | > 10 | > 100 | 7.7 | > 10 | > 50 | 0 | 12.5 | > 10 |
| N#CCn1nnnc1CNC(=O)c1ccc(-c2ccccc2)cc1 | > 10 | > 100 | > 10 | > 100 | 6.3 | > 10 | > 50 | 0 | > 25 | > 10 |
| CC(=O)Cn1nnc(CNC(=O)c2ccc(-c3ccccc3)cc2)n1 | > 10 | > 100 | > 10 | > 100 | 0 | > 10 | > 50 | 14 | > 25 | > 10 |
| COC(=O)Cn1nnnc1CNC(=O)c1ccc(-c2ccccc2)cc1 | > 10 | > 100 | > 10 | 29.6 | 8.6 | > 10 | > 50 | 0 | > 25 | > 10 |
| N#CCn1nnc(CNC(=O)c2ccc(-c3ccccc3)cc2)n1 | > 10 | > 100 | > 10 | > 100 | 2.6 | > 10 | > 50 | 0 | > 25 | > 10 |
| CN(C)C(=O)Cn1nnc(CNC(=O)c2ccc(-c3ccccc3)cc2)n1 | > 10 | > 100 | > 10 | > 100 | 1.2 | > 10 | > 50 | 0 | 2.3 | > 10 |
| CC(C)Cn1nnnc1CNC(=O)c1ccc(-c2ccccc2)cc1 | > 10 | > 100 | > 10 | 15 | 9.1 | > 10 | > 50 | 26.1 | > 25 | > 10 |
